Test results published in ChEMBL document CHEMBL1126709, “Structure-activity relationship studies at the benzodiazepine receptor (BZR): a comparison of the substitutent effects of pyrazoloquinolinone analogs” (J Med Chem, 1993).

How the values were obtained:
[1] = target: GABA-A receptor; anion channel; assay: Partial agonistic activity against specific binding of [3H]-Ro-15-1788 to GABA-A Benzodiazepine receptor in rat cortex
Procedure, shortened: (§1)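 Rat brain (Sprague-Dawley) cortex homogenized in 50 mM Tris-citrate pH 7.4, centrifuged at 20000g, washed five times and stored at -80 °C. About 0.12 mg protein was incubated with [3H]Ro15-1788 (1 nM final) for 1 h at 0–4 °C. Nonspecific binding was defined with 10 μM Ro14-7437. Bound label was separated by filtration and counted by scintillation. IC50 was taken from 10-concentration curves run in triplicate.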

[2] = target: GABA-A receptor; anion channel (Rattus norvegicus) (UniProt O09028+P15431+P18506+P18508+P19969+P20236+P23574+P23576+P28471+P28473+P30191+P62813+P63079+P63138+Q91ZM7+Q9ES14); assay: Relative binding to GABA-A receptor in the presence and absence of GABA; assay type: protein-complex assay
Procedure, shortened: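 GABA shift ratio is IC50 without GABA divided by IC50 with GABA. Both were measured as [3H]Ro15-1788 (1 nM) displacement in washed rat cortical membranes, 1 h at 0–4 °C, with filtration and scintillation counting. The GABA arm also contained NaCl (400 mM) and GABA (200 mM, as printed). Curves used 10 concentrations in triplicate.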

[3] = target: GABA-A receptor; anion channel; assay: Specific binding of [3H]Ro-151788 to GABA-A Benzodiazepine receptor in rat cortex; procedure, shortened: as §1

For `COc1ccc(-n2nc3c4ccccc4[nH]cc-3c2=O)cc1`, the IC50 [1] was 0.38 nM and the Ratio [2] was 0.94.
`O=c1c2cnc3ccc(Cl)cc3c2[nH]n1-c1ccc(Cl)cc1` gave an IC50 [3] of 4 nM and a Ratio [2] of 1.47.
Molecule `O=C1C2C=Nc3ccccc3C2=NN1c1ccccc1` (stereo not drawn) [CGS-8216] has an IC50 [1] of 0.13 nM and a Ratio [2] of 0.99.
`COc1ccc2ncc3c(=O)n(-c4ccccc4)[nH]c3c2c1` showed an IC50 [3] of 0.38 nM and a Ratio [2] of 0.91.
With `O=c1c2cnc3ccccc3c2[nH]n1-c1ccccc1Cl` the IC50 [3] was 70 nM and the Ratio [2] was 1.
`O=c1c2cnc3ccc(Cl)cc3c2[nH]n1-c1ccccc1Cl` gave an IC50 [3] of 8 nM and a Ratio [2] of 1.34.
For `COc1cccc(-n2[nH]c3c(cnc4ccccc43)c2=O)c1`, the IC50 [3] was 0.58 nM and the Ratio [2] was 1.1.
With `COc1ccc2c(c1)ncc1c(=O)n(-c3ccccc3)[nH]c12` the IC50 [3] was 2.1 nM and the Ratio [2] was 0.97.
For `O=C1C2C=Nc3ccccc3C2=NN1c1ccc(Cl)cc1` (stereo not drawn) [CGS-9896], the IC50 [1] was 0.56 nM and the Ratio [2] was 1.07.
In the case of `O=c1c2cnc3ccccc3c2[nH]n1-c1cccc(Cl)c1`, the IC50 [3] is reported as 3.9 nM and the Ratio [2] is reported as 1.7.
`O=c1c2cnc3ccc(Cl)cc3c2[nH]n1-c1ccccc1` was tested, and the IC50 [3] was 0.24 nM and the Ratio [2] was 1.1.
`COc1ccccc1-n1[nH]c2c(cnc3ccccc32)c1=O` showed an IC50 [3] of 990 nM.
